Data: ChEMBL document CHEMBL1143542, “Structure-activity relationships of bivalent aminoglycosides and evaluation of their microbiological activities” (2005)

Tests used:
Assay type in all cases: functional, organism-based
Pseudomonas aeruginosa [1] = assay: Susceptibility testing against Pseudomonas aeruginosa PAE_NUH22; S=Susceptible
Outline: (§1)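 Disk diffusion susceptibility profiling against a panel of empirically used antipseudomonal antibiotics. Each strain was categorised as susceptible (S) or intermediate (I).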

Pseudomonas aeruginosa [2] = assay: Susceptibility testing against Pseudomonas aeruginosa PAE_NUH05; R=Resistant
Outline: (§2)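 Disk diffusion susceptibility profiling of P. aeruginosa reference and clinical isolates against empirically used antipseudomonal antibiotics. Each isolate was categorised as susceptible, intermediate or resistant.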

Pseudomonas aeruginosa [3] = assay: Susceptibility testing against Pseudomonas aeruginosa PAE_NUH06; R=Resistant; outline: as §2
Pseudomonas aeruginosa [4] = assay: Susceptibility testing against Pseudomonas aeruginosa PAE_NUH25; S=Susceptible; outline: as §1
Pseudomonas aeruginosa [5] = assay: Susceptibility testing against Pseudomonas aeruginosa PAE_NUH01; R=Resistant; outline: as §2
Pseudomonas aeruginosa [6] = assay: Susceptibility testing against Pseudomonas aeruginosa PAE_NUH07; R=Resistant; outline: as §2
Pseudomonas aeruginosa [7] = assay: Susceptibility testing against Pseudomonas aeruginosa PAE_NUH19; S=Susceptible; outline: as §1
Pseudomonas aeruginosa [8] = assay: Susceptibility testing against Pseudomonas aeruginosa PAE_NUH24; I=Intermediate; outline: as §2
Pseudomonas aeruginosa [9] = assay: Susceptibility testing against Pseudomonas aeruginosa PAE_NUH04; R=Resistant; outline: as §2
Pseudomonas aeruginosa [10] = assay: Susceptibility testing against Pseudomonas aeruginosa PAE_NUH17; S=Susceptible; outline: as §1
Pseudomonas aeruginosa [11] = assay: Susceptibility testing against Pseudomonas aeruginosa PAE_NUH20; S=Susceptible; outline: as §1
Pseudomonas aeruginosa [12] = assay: Susceptibility testing against Pseudomonas aeruginosa PAE_NUH03; R=Resistant; outline: as §2
Pseudomonas aeruginosa [13] = assay: Susceptibility testing against Pseudomonas aeruginosa ATCC 27853; S=Susceptible; outline: as §1
Pseudomonas aeruginosa [14] = assay: Susceptibility testing against Pseudomonas aeruginosa PAE_NUH02; R=Resistant; outline: as §2
Pseudomonas aeruginosa [15] = assay: Susceptibility testing against Pseudomonas aeruginosa PAE_NUH21; S=Susceptible; outline: as §1
Pseudomonas aeruginosa [16] = assay: Susceptibility testing against Pseudomonas aeruginosa PAE_NUH23; I=Intermediate; outline: as §2
Pseudomonas aeruginosa [17] = assay: Susceptibility testing against Pseudomonas aeruginosa PAE_NUH18; I=Intermediate; outline: as §2
Pseudomonas aeruginosa [18] = assay: Susceptibility testing against Pseudomonas aeruginosa PAE_NUH20; R=Resistant; outline: as §2
Pseudomonas aeruginosa [19] = assay: Susceptibility testing against Pseudomonas aeruginosa PAE_NUH23; R=Resistant; outline: as §2
Pseudomonas aeruginosa [20] = assay: Susceptibility testing against Pseudomonas aeruginosa PAE_NUH24; R=Resistant; outline: as §2
Pseudomonas aeruginosa [21] = assay: Susceptibility testing against Pseudomonas aeruginosa PAE_NUH18; R=Resistant; outline: as §2
Pseudomonas aeruginosa [22] = assay: Susceptibility testing against Pseudomonas aeruginosa PAE_NUH22; R=Resistant; outline: as §2
Pseudomonas aeruginosa [23] = assay: Susceptibility testing against Pseudomonas aeruginosa PAE_NUH25; R=Resistant; outline: as §2
Pseudomonas aeruginosa [24] = assay: Susceptibility testing against Pseudomonas aeruginosa PAE_NUH19; R=Resistant; outline: as §2
Pseudomonas aeruginosa [25] = assay: Susceptibility testing against Pseudomonas aeruginosa PAE_NUH21; R=Resistant; outline: as §2
Pseudomonas aeruginosa [26] = assay: Susceptibility testing against Pseudomonas aeruginosa PAE_NUH23; S=Susceptible; outline: as §1
Pseudomonas aeruginosa [27] = assay: Susceptibility testing against Pseudomonas aeruginosa PAE_NUH24; S=Susceptible; outline: as §1
Pseudomonas aeruginosa [28] = assay: Susceptibility testing against Pseudomonas aeruginosa PAE_NUH07; I=Intermediate; outline: as §2
Pseudomonas aeruginosa [29] = assay: Susceptibility testing against Pseudomonas aeruginosa PAE_NUH18; S=Susceptible; outline: as §1
Pseudomonas aeruginosa [30] = assay: Susceptibility testing against Pseudomonas aeruginosa ATCC 27853; R=Resistant; outline: as §2

Row | Compound | Activity (Pseudomonas aeruginosa [1]) | Activity (Pseudomonas aeruginosa [2]) | Activity (Pseudomonas aeruginosa [3]) | Activity (Pseudomonas aeruginosa [4]) | Activity (Pseudomonas aeruginosa [5]) | Activity (Pseudomonas aeruginosa [6]) | Activity (Pseudomonas aeruginosa [7]) | Activity (Pseudomonas aeruginosa [9]) | Activity (Pseudomonas aeruginosa [10]) | Activity (Pseudomonas aeruginosa [11]) | Activity (Pseudomonas aeruginosa [12]) | Activity (Pseudomonas aeruginosa [13]) | Activity (Pseudomonas aeruginosa [14]) | Activity (Pseudomonas aeruginosa [15]) | Activity (Pseudomonas aeruginosa [19]) | Activity (Pseudomonas aeruginosa [20]) | Activity (Pseudomonas aeruginosa [21]) | Activity (Pseudomonas aeruginosa [22]) | Activity (Pseudomonas aeruginosa [24]) | Activity (Pseudomonas aeruginosa [25]) | further results
1 | GENTAMICIN | Susceptible | Resistant | Resistant | Susceptible | Resistant | Resistant | Susceptible | Resistant | Susceptible | Susceptible | Resistant | Susceptible | Resistant | Susceptible | – | – | – | – | – | – | Activity (Pseudomonas aeruginosa [8]): I; Activity (Pseudomonas aeruginosa [16]): I; Activity (Pseudomonas aeruginosa [17]): I
2 | C[C@H]1[C@H](NC(=O)/C(=N\OC(C)(C)C(=O)O)c2csc(N)n2)C(=O)N1S(=O)(=O)O | – | Resistant | Resistant | – | Resistant | Resistant | – | Resistant | Susceptible | – | Resistant | Susceptible | Resistant | – | Resistant | Resistant | Resistant | Resistant | Resistant | Resistant | Activity (Pseudomonas aeruginosa [18]): Resistant; Activity (Pseudomonas aeruginosa [23]): Resistant
3 | CC(C)(O/N=C(\C(=O)N[C@@H]1C(=O)N2C(C(=O)[O-])=C(C[n+]3ccccc3)CS[C@H]12)c1csc(N)n1)C(=O)O | Susceptible | Resistant | Resistant | Susceptible | Resistant | – | Susceptible | Resistant | Susceptible | Susceptible | Resistant | Susceptible | Resistant | Susceptible | – | – | – | – | – | – | Activity (Pseudomonas aeruginosa [26]): Susceptible; Activity (Pseudomonas aeruginosa [27]): Susceptible; Activity (Pseudomonas aeruginosa [28]): I; Activity (Pseudomonas aeruginosa [29]): Susceptible
4 | COc1cc(Cc2cnc(N)nc2N)cc(OC)c1OC.Cc1cc(NS(=O)(=O)c2ccc(N)cc2)no1 | – | Resistant | Resistant | Susceptible | Resistant | Resistant | – | Resistant | Susceptible | Susceptible | Resistant | – | Resistant | – | Resistant | Resistant | Resistant | Resistant | Resistant | Resistant | Activity (Pseudomonas aeruginosa [30]): Resistant
